Measured values reported in ChEMBL document CHEMBL1145251, “Synthesis of thiosemicarbazone and 4-thiazolidinone derivatives and their in vitro anti-Toxoplasma gondii activity” (Bioorg Med Chem Lett, 2005).

Assays:
Toxoplasma gondii [1] = assay: Compound tested on intracellular parasites Toxoplasma gondii in vero cells after 24 h; type: functional, organism-based
In short: (§1)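 Infected Vero cultures (tachyzoites, 1:10, 24 h at 37 °C beforehand) were exposed 24 h to compound over 0.01–30 mM, as a dilution series (0.1, 1, 10, 20, 30 mM) in triplicate per assay. Trypan blue exclusion was the read-out, and IC50 (mean ± SD) came from non-linear regression.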

Vero [2] = assay: Compound tested on vero cells infected with Toxoplasma gondii after 24 h; type: functional, cell-based; details: Chlorocebus sabaeus; in short: as §1
Toxoplasma gondii [3] = assay: Mean number of intracellular parasites in vero cells was determined after treatment with compound (Untreated=683); type: functional
Vero [4] = assay: Compound tested for percent reduction of vero cells infected with Toxoplasma gondii after 24 h at 37 degree Centigrade (Untreated=89); type: functional, Chlorocebus sabaeus
Toxoplasma gondii [5] = assay: Mean number of intracellular parasites in vero cells was determined after treatment with compound (Untreated=663); type: functional
Vero [6] = assay: Compound tested for percent reduction of vero cells infected with Toxoplasma gondii after 24 h at 37 degree Celsius (Untreated=86); type: functional, Chlorocebus sabaeus
Toxoplasma gondii [7] = assay: Mean number of intracellular parasites in vero cells was determined after treatment with compound (Untreated=768); type: functional
Vero [8] = assay: Compound tested for percent reduction of vero cells infected with Toxoplasma gondii after 24 h at 37 degree Celsius (Untreated=76); type: functional, Chlorocebus sabaeus
Toxoplasma gondii [9] = assay: Mean number of intracellular parasites in vero cells was determined after treatment with compound (Untreated=642); type: functional
Vero [10] = assay: Compound tested for percent of vero cells infected with Toxoplasma gondii after 24 hr at 37 degree Centigrade (Untreated=84)
Vero [11] = assay: Compound tested for percent reduction of vero cells infected with Toxoplasma gondii after 24 hr at 37 degree Centigrade (Untreated=85); type: functional, Chlorocebus sabaeus
Toxoplasma gondii [12] = assay: Mean number of intracellular parasites in vero cells was determined after treatment with compound (Untreated=628); type: functional
Toxoplasma gondii [13] = assay: Mean number of intracellular parasites in vero cells was determined after treatment with compound (Untreated=698); type: functional
Vero [14] = assay: Compound tested for percent reduction of vero cells infected with Toxoplasma gondii after 24 h at 37 degree Celsius (Untreated=65); type: functional, Chlorocebus sabaeus
[15] = Mean number of intracellular parasites in vero cells was determined after treatment with compound (Untreated=852); type: functional, Toxoplasma gondii
Vero [16] = assay: Compound tested for percent reduction of vero cells infected with Toxoplasma gondii after 24 hr at 37 degree Centigrade (Untreated=80); type: functional, Chlorocebus sabaeus
Toxoplasma gondii [17] = assay: Mean number of intracellular parasites in vero cells was determined after treatment with compound (Untreated=840); type: functional
Toxoplasma gondii [18] = assay: Mean number of intracellular parasites in vero cells was determined after treatment with compound (Untreated=442); type: functional
Toxoplasma gondii [19] = assay: Mean number of intracellular parasites in vero cells was determined after treatment with compound (Untreated=783); type: functional
Vero [20] = assay: Compound tested for percent reduction of vero cells infected with Toxoplasma gondii after 24 hr at 37 degree Centigrade (Untreated=81); type: functional, Chlorocebus sabaeus
Toxoplasma gondii [21] = assay: Mean number of intracellular parasites in vero cells was determined after treatment with compound (Untreated=732); type: functional
Vero [22] = assay: Compound tested for percent reduction of vero cells infected with Toxoplasma gondii after 24 h at 37 degree Centigrade (Untreated=83); type: functional, Chlorocebus sabaeus
Toxoplasma gondii [23] = assay: Mean number of intracellular parasites in vero cells was determined after treatment with compound (Untreated=687); type: functional
Toxoplasma gondii [24] = assay: Mean number of intracellular parasites in vero cells was determined after treatment with compound (Untreated=627); type: functional
Toxoplasma gondii [25] = assay: Mean number of intracellular parasites in vero cells was determined after treatment with compound (Untreated=913); type: functional
Vero [26] = assay: Compound tested for percent reduction of vero cells infected with Toxoplasma gondii after 24 h at 37 degree Celsius (Untreated=87); type: functional, Chlorocebus sabaeus
Toxoplasma gondii [27] = assay: Mean number of intracellular parasites in vero cells was determined after treatment with compound (Untreated=726); type: functional
Toxoplasma gondii [28] = assay: Mean number of intracellular parasites in vero cells was determined after treatment with compound (Untreated=786); type: functional
Vero [29] = assay: Compound tested for percent reduction of vero cells infected with Toxoplasma gondii after 24 hr at 37 degree Centigrade (Untreated=72); type: functional, Chlorocebus sabaeus
Toxoplasma gondii [30] = assay: Mean number of intracellular parasites in vero cells was determined after treatment with compound (Untreated=888); type: functional

Which IC50 (Toxoplasma gondii [1]) does the source give for `Nc1ccc(S(=O)(=O)Nc2ncccn2)cc1` [SULFADIAZINE] here?
The IC50 was 100 µM.

What about the IC50 (Vero [2]) of the same molecule?
Its IC50 is 90 µM.

With `C/N=C(/S)N/N=C/c1ccc([N+](=O)[O-])cc1` as the molecule, how does the IC50 (Toxoplasma gondii [1]) read?
Its IC50 is 3000 µM.

What about the “Mean number of parasites” value (Toxoplasma gondii [3]) of the same molecule?
The value was 72.

What about the Reduction (Vero [4]) of the same molecule?
Its Reduction is 12%.

What about the IC50 (Vero [2]) of the same molecule?
Its IC50 is 10000 µM.

Which “Mean number of parasites” value (Toxoplasma gondii [5]) does the source give for `CCN1C(=O)C(CC(=O)O)S/C1=N\N=C\c1ccccc1[N+](=O)[O-]` (centres undefined) here?
Its value is 3.

And the Reduction (Vero [6])?
Its Reduction is 14%.

With `N/C(S)=N/N=C/c1cccc([N+](=O)[O-])c1` as the molecule, how does the IC50 (Toxoplasma gondii [1]) read?
Its IC50 is 100 µM.

What about the “Mean number of parasites” value (Toxoplasma gondii [7]) of the same molecule?
The value was 3.

What about the Reduction (Vero [8]) of the same molecule?
The Reduction was 4%.

And the IC50 (Vero [2])?
Its IC50 is 2000 µM.

Which IC50 (Toxoplasma gondii [1]) does the source give for `C/N=C(/S)N/N=C/c1cccc([N+](=O)[O-])c1` here?
Its IC50 is 500 µM.

And the “Mean number of parasites” value (Toxoplasma gondii [9])?
Its value is 1.

What about the Infected cells (Vero [10]) of the same molecule?
The Infected cells was 9%.

What about the IC50 (Vero [2]) of the same molecule?
Its IC50 is 1500 µM.

What does the source list for `CN1C(=O)C(CC(=O)O)S/C1=N\N=C\c1cccc([N+](=O)[O-])c1` (centres undefined)?
Reduction (Vero [11]): 11%; Mean number of parasites (Toxoplasma gondii [12]): 2

Which IC50 (Toxoplasma gondii [1]) does the source give for `N/C(S)=N/N=C/c1ccc([N+](=O)[O-])cc1` here?
The IC50 was 500 µM.

What about the “Mean number of parasites” value (Toxoplasma gondii [13]) of the same molecule?
The value was 4.

What about the Reduction (Vero [14]) of the same molecule?
The Reduction was 5%.

What about the IC50 (Vero [2]) of the same molecule?
Its IC50 is 1500 µM.

Which IC50 (Toxoplasma gondii [1]) does the source give for `CC/N=C(/S)N/N=C/c1cccc([N+](=O)[O-])c1` here?
Its IC50 is 80 µM.

What about the “Mean number of parasites” value (Toxoplasma gondii [7]) of the same molecule?
Its value is 5.

And the Reduction (Vero [8])?
Its Reduction is 7%.

What about the IC50 (Vero [2]) of the same molecule?
The IC50 was 1000 µM.

What does the source list for `CC/N=C(/S)N/N=C/c1ccc([N+](=O)[O-])cc1`?
IC50 (Toxoplasma gondii [1]): 500 µM; Mean number of parasites [15]: 9; IC50 (Vero [2]): 2500 µM; Reduction (Vero [6]): 17%

For `O=C(O)CC1SC(N/N=C/c2cccc([N+](=O)[O-])c2)=NC1=O` (centres undefined), which IC50 (Toxoplasma gondii [1]) is on record?
The IC50 was 500 µM.

And the Reduction (Vero [16])?
Its Reduction is 15%.

What about the “Mean number of parasites” value (Toxoplasma gondii [17]) of the same molecule?
Its value is 4.

And the IC50 (Vero [2])?
Its IC50 is 2000 µM.

For `O=[N+]([O-])c1cccc(/C=N/N=C(\S)Nc2ccccc2)c1`, which IC50 (Toxoplasma gondii [1]) is on record?
Its IC50 is 80 µM.

And the Reduction (Vero [14])?
Its Reduction is 7%.

And the “Mean number of parasites” value (Toxoplasma gondii [18])?
The value was 11.

What about the IC50 (Vero [2]) of the same molecule?
Its IC50 is 1000 µM.

What does the source list for `CC/N=C(/S)N/N=C/c1ccccc1[N+](=O)[O-]`?
IC50 (Toxoplasma gondii [1]): 500 µM; Mean number of parasites (Toxoplasma gondii [19]): 1; Reduction (Vero [20]): 8%; IC50 (Vero [2]): 2000 µM

With `CCN1C(=O)C(CC(=O)O)S/C1=N\N=C\c1cccc([N+](=O)[O-])c1` (centres undefined) as the molecule, how does the Reduction (Vero [11]) read?
Its Reduction is 19%.

What about the “Mean number of parasites” value (Toxoplasma gondii [21]) of the same molecule?
Its value is 3.

What does the source list for `O=C(O)CC1S/C(=N\N=C\c2ccccc2[N+](=O)[O-])N(c2ccccc2)C1=O` (centres undefined)?
Reduction (Vero [22]): 8%; Mean number of parasites (Toxoplasma gondii [23]): 2

With `C/N=C(/S)N/N=C/c1ccccc1[N+](=O)[O-]` as the molecule, how does the IC50 (Toxoplasma gondii [1]) read?
The IC50 was 500 µM.

What about the “Mean number of parasites” value (Toxoplasma gondii [19]) of the same molecule?
The value was 2.

What about the Reduction (Vero [20]) of the same molecule?
The Reduction was 9%.

And the IC50 (Vero [2])?
Its IC50 is 2000 µM.

Which IC50 (Toxoplasma gondii [1]) does the source give for `CCN1C(=O)C(CC(=O)O)S/C1=N\N=C\c1ccc([N+](=O)[O-])cc1` (centres undefined) here?
Its IC50 is 500 µM.

And the Reduction (Vero [16])?
Its Reduction is 7%.

And the “Mean number of parasites” value (Toxoplasma gondii [24])?
The value was 2.

And the IC50 (Vero [2])?
Its IC50 is 2000 µM.

What does the source list for `O=[N+]([O-])c1ccccc1/C=N/N=C(\S)Nc1ccccc1`?
IC50 (Toxoplasma gondii [1]): 500 µM; Mean number of parasites (Toxoplasma gondii [9]): 3; Infected cells (Vero [10]): 7%; IC50 (Vero [2]): 1000 µM

Which IC50 (Toxoplasma gondii [1]) does the source give for `NC(=O)NO` [HYDROXYUREA] here?
The IC50 was 100 µM.

And the Reduction (Vero [16])?
The Reduction was 26%.

What about the IC50 (Vero [2]) of the same molecule?
Its IC50 is 100 µM.

And the “Mean number of parasites” value (Toxoplasma gondii [25])?
The value was 186.

For `CN1C(=O)C(CC(=O)O)S/C1=N\N=C\c1ccc([N+](=O)[O-])cc1` (centres undefined), which Reduction (Vero [26]) is on record?
The Reduction was 13%.

What about the “Mean number of parasites” value (Toxoplasma gondii [27]) of the same molecule?
Its value is 2.

With `O=C(O)CC1S/C(=N\N=C\c2cccc([N+](=O)[O-])c2)N(c2ccccc2)C1=O` (centres undefined) as the molecule, how does the “Mean number of parasites” value (Toxoplasma gondii [28]) read?
The value was 2.

What about the Reduction (Vero [29]) of the same molecule?
The Reduction was 13%.

Which IC50 (Toxoplasma gondii [1]) does the source give for `O=C(O)CC1SC(N/N=C/c2ccc([N+](=O)[O-])cc2)=NC1=O` (centres undefined) here?
Its IC50 is 500 µM.

What about the Reduction (Vero [11]) of the same molecule?
The Reduction was 16%.

And the IC50 (Vero [2])?
The IC50 was 2500 µM.

What about the “Mean number of parasites” value (Toxoplasma gondii [21]) of the same molecule?
Its value is 4.

Which IC50 (Toxoplasma gondii [1]) does the source give for `CN1C(=O)C(CC(=O)O)S/C1=N\N=C\c1ccccc1[N+](=O)[O-]` (centres undefined) here?
The IC50 was 500 µM.

And the “Mean number of parasites” value (Toxoplasma gondii [30])?
The value was 3.

And the Infected cells (Vero [10])?
Its Infected cells is 15%.

And the IC50 (Vero [2])?
Its IC50 is 2000 µM.
